The values below come from publication PMC4083586 (Biotechnology journal, 2011).

The assay concerns porcine parvovirus (PPV). The experiment in a line: PPV removal by peptide-resin columns from 7.5% human blood plasma. The following applies: Figure 3B. In kind it is binding, porcine parvovirus (PPV) NADL-2 strain. The procedure, abridged: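 Peptides on resin at 0.10 mmol/g dry resin with a four-unit ethylene oxide spacer; 0.5 ml settled resin in PBS per column; acetylated control. About 5 log₁₀ (MTT/ml) PPV was pumped at 0.1 ml/min. Fractions of 0.5 ml (one column volume) were titered by MTT assay on PK-13 cells. Clearance over five column volumes was expressed relative to a reference trimer ligand (100%). Duplicates.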

For the substance YKLKYY, the “PPV clearance of the first five column volumes, ranking among ligands” value is listed as “highest virus clearance”.
